Experimental data reported in ChEMBL document CHEMBL1177679, “Design and synthesis of novel benzimidazole derivatives as inhibitors of hepatitis B virus” (Bioorg Med Chem, 2010).
pIC50: −log10 of the molar value.

How the values were obtained:
[1] = Selectivity index, ratio of CC50 for human HepG2(2.2.15) cells to IC50 for Hepatitis B virus; format: functional
In short: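 SI calculated as CC50 (MTT, HepG2.2.15, 8 days) divided by IC50 for inhibition of cytoplasmic HBV-DNA synthesis (fluorescent PCR) in the same cells.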

Hepatitis B virus = assay: Antiviral activity against Hepatitis B virus infected in human HepG2(2.2.15) cells assessed as inhibition of viral cytoplasmic DNA synthesis after 8 days by RT-PCR analysis; format: functional, organism-based; conditions: HepG2 2.2.15, 192 h
[2] = Cytotoxicity against human HepG2(2.2.15) cells after 8 days by MTT assay; format: cell-based
In short: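 HepG2.2.15 cells in triplicate, exposed 8 days to various doses; media-only controls. MTT (5 g/L) added 4 h before end, cells lysed with 10% SDS/50% DMF pH 7.2, OD read at 570 nm 6 h later.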

pIC50 (Hepatitis B virus): 6.80
SMILES: Nc1ccn([C@@H]2CS[C@H](CO)O2)c(=O)n1 [LAMIVUDINE]
Selectivity Index [1]: 31.3
CC50 at 192 h [2]: 5000 nM
